Screening data deposited in PubChem by several laboratories.
An excerpt weighted towards active compounds, which were near 1.4% of everything screened.
Thrombin inh – inhibitors of human thrombin. P00734. alpha-thrombin, Boc-VPR-AMC fluorogenic substrate cleavage. AID 1046. 220,000 compounds, 0.26% hits. inhibition, % at 5 µM;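 active = inhibition at or above 40%; inactive = inhibition below 40%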;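 note: 0% = enzyme with no compound and 100% = wells without enzyme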
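System – human alpha-thrombin protein · Reagent – Boc-VPR-AMC substrate, 15 µM final · Compound – 5 µM single dose in 0.2% DMSO · Schedule – reaction at room temperature · Technique – AMC fluorescence at 355 nm excitation and 460 nm emission · Read-out basis – % inhibition relative to enzyme controls and enzyme-free blanks · Control set – no-compound enzyme wells and no-enzyme blanks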
FXIIa inh – blocks human coagulation factor XIIa protease activity; P00748; purified FXIIa, Boc-QGR-AMC fluorogenic substrate, 2 h; inhibition, % at 5 µM; 220,000 compounds, 0.3% hits; AID 800; in the data active = inhibition above about 40%;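 note: 0% = enzyme with no compound and 100% = blank without enzyme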
Furin inhibitor – inhibitors of human furin; purified furin, fluorogenic substrate cleavage; inhibition, % at 20 µM or 30 µM; 220,000 compounds, 0.061% hits; AID 463115; in the data active = inhibition above about 25%
Target sequence (P09958 108-714 limits assumed): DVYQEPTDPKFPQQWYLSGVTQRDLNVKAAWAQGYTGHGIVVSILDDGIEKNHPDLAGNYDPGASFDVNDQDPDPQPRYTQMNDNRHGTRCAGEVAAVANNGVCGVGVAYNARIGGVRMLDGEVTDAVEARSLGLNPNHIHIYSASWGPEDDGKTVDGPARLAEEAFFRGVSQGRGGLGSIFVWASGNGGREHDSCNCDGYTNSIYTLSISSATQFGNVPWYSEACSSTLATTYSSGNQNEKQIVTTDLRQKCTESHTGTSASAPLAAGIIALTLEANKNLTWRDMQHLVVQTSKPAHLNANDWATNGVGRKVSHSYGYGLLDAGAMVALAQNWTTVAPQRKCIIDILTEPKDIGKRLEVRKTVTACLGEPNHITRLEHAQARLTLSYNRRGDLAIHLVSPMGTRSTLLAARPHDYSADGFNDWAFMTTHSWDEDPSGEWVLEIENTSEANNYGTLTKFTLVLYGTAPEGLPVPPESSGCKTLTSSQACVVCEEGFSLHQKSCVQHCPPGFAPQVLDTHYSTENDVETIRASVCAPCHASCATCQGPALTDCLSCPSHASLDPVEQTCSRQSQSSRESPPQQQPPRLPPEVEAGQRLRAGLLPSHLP
Calpain2 inh – blocks pig calpain II enzyme activity; purified calpain II, fluorogenic peptide substrate, 30 min; 220,000 compounds, 0.37% hits; inhibition, % at 16 µM; AID 1236;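 active = inhibition above about 50%, limit read from the data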
hK5 inh – kallikrein 5 (human) inhibition; recombinant hK5, fluorogenic AMC substrate cleavage; Q9Y337; inhibition, % at 5 µM; 210,000 compounds, 0.59% hits;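 active = inhibition of 40% or more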;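 note: 0% = enzyme controls without compound and 100% = no-enzyme blanks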
FXIa inh – inhibitors of human coagulation factor XIa | P03951 | 220,000 compounds, 0.14% hits | purified FXIa, Boc-Glu-Ala-Arg-AMC fluorogenic substrate | inhibition, % at 5 µM;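 active = inhibition of at least 40%; inactive = inhibition below 40%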;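 note: fluorescence of freed AMC excited at 355 nm; 0% = enzyme without compound and 100% = no enzyme blank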
Numbers without * were called inactive.

How did CC(=O)Nc1ccc(S(=O)(=O)NCCNc2ccccc2[N+](=O)[O-])cc1 do in these assays?
Thrombin inh: 0; FXIIa inh: 99*; Furin inhibitor: -15; Calpain2 inh: 36; hK5 inh: 1; FXIa inh: 5

Results for Cc1cc(F)ccc1S(=O)(=O)Nc1ccccc1C(=O)NCc1ccccn1 ?
Thrombin inh: 36; FXIIa inh: 29; Furin inhibitor: -8; Calpain2 inh: -77; hK5 inh: 50*; FXIa inh: 34

What do the screens show for `COCCOc1cc(-n2cccc2)c(Cl)cc1Cl`?
Thrombin inh: -12; FXIIa inh: 7; Furin inhibitor: -12; Calpain2 inh: -2; hK5 inh: -1; FXIa inh: -4

Results for C#CCn1c(=NC(=O)CN2C(=O)CCC2=O)sc2cccc(OC)c21 ?
Thrombin inh: -4; FXIIa inh: 7; Furin inhibitor: -19; Calpain2 inh: 4; hK5 inh: 2; FXIa inh: 8

What do the screens show for `CSCc1nc2scc(-c3ccccc3)c2c(=O)[nH]1`?
Thrombin inh: 41*; FXIIa inh: 29; Furin inhibitor: -14; Calpain2 inh: 26; hK5 inh: 11; FXIa inh: 28

How did CCOC(=O)C1=C(CC)Nc2ccccc2N=C1NC(=O)Cn1cnc2ccccc2c1=O do in these assays?
Thrombin inh: -6; FXIIa inh: -2; Furin inhibitor: -28; Calpain2 inh: -3; hK5 inh: -3; FXIa inh: -7

How did Cc1ccc(S(=O)(=O)N2CCN=C2c2ccccc2)cc1C do in these assays?
Thrombin inh: 24; FXIIa inh: 17; Furin inhibitor: -18; Calpain2 inh: 34; hK5 inh: 45*; FXIa inh: 22

What do the screens show for `CNC(=S)N/N=C/c1c(C(=O)OC)cnn1-c1ccc(F)cc1F`?
Thrombin inh: 2; FXIIa inh: 11; Furin inhibitor: 17; Calpain2 inh: 14; hK5 inh: 8; FXIa inh: 1

What do the screens show for `Cc1nc2ccc(NC(=O)Cc3c(F)cccc3Cl)cc2s1`?
Thrombin inh: -1; FXIIa inh: 9; Furin inhibitor: -28; Calpain2 inh: -16; hK5 inh: 3; FXIa inh: 1

Results for COc1ccc(-c2ncccc2OC(=O)C23CC4CC(CC(C4)C2)C3)cc1 ?
Thrombin inh: 18; FXIIa inh: -1; Furin inhibitor: -41; Calpain2 inh: 16; hK5 inh: 60*; FXIa inh: 3

Results for Cc1nc(Sc2ccccc2)c(C#N)cc1-c1ccccc1 ?
Thrombin inh: -2; FXIIa inh: 18; Furin inhibitor: -10; Calpain2 inh: 15; hK5 inh: -15; FXIa inh: 2

What do the screens show for `Cc1ccc(SCc2[nH]nc3c2C2(CCSCC2)C(C#N)=C(N)O3)cc1`?
Thrombin inh: -2; FXIIa inh: 1; Furin inhibitor: -4; Calpain2 inh: -17; hK5 inh: 14; FXIa inh: 1

How did Cc1cc(=O)n2[nH]cnc2n1 do in these assays?
Thrombin inh: 9; FXIIa inh: 24; Furin inhibitor: -18; Calpain2 inh: 12; hK5 inh: 41*; FXIa inh: 18

What do the screens show for `CC(=O)c1ccc(N2CCN(S(=O)(=O)c3cccc(S(=O)(=O)N4CCOCC4)c3)CC2)cc1`?
Thrombin inh: 12; FXIIa inh: 47*; Furin inhibitor: -23; Calpain2 inh: -10; hK5 inh: 90*; FXIa inh: 9

What do the screens show for `CCOc1ccc(S(=O)(=O)N2CCN(C)CC2)c(C)c1C`?
Thrombin inh: -1; FXIIa inh: 20; Furin inhibitor: -23; Calpain2 inh: 18; hK5 inh: -26; FXIa inh: 7

How did Cc1c(NS(=O)(=O)c2ccc(Cl)c(C(=O)OCC(=O)NCc3ccco3)c2)c(=O)n(-c2ccccc2)n1C do in these assays?
Thrombin inh: 46*; FXIIa inh: 17; Furin inhibitor: -6; Calpain2 inh: 26; hK5 inh: 24; FXIa inh: 19

How did O=C(CC1(O)C(=O)Nc2ccc(Br)cc21)c1ccc2c(c1)OCO2 (centres undefined) do in these assays?
Thrombin inh: 50*; FXIIa inh: 15; Furin inhibitor: -22; Calpain2 inh: -12; hK5 inh: -5; FXIa inh: 4

Results for O=C(CCC1CCCN(c2ncccn2)C1)N1CCN(c2ccccn2)CC1 (centres undefined) ?
Thrombin inh: 0; FXIIa inh: 13; Furin inhibitor: -4; Calpain2 inh: -7; hK5 inh: 2; FXIa inh: 5

How did CS(=O)(=O)c1ccc2nc(NC(=O)C3COc4ccccc4O3)sc2c1 (centres undefined) do in these assays?
Thrombin inh: 18; FXIIa inh: 17; Furin inhibitor: -19; Calpain2 inh: 4; hK5 inh: 156*; FXIa inh: 3

Results for COC(=O)C1CC(=O)c2ccsc2C1 (centres undefined) ?
Thrombin inh: 49*; FXIIa inh: 9; Furin inhibitor: -6; Calpain2 inh: 17; hK5 inh: 30; FXIa inh: -1

How did CCN(CC)CCNC(=S)Nc1ccc2nc3n(c(=O)c2c1)CCCCC3 do in these assays?
Thrombin inh: -3; FXIIa inh: 8; Furin inhibitor: -20; Calpain2 inh: -33; hK5 inh: 1; FXIa inh: -2

Results for O=C(NCc1ccccc1)C1COc2ccccc2O1 (centres undefined) ?
Thrombin inh: 6; FXIIa inh: 15; Furin inhibitor: 30*; Calpain2 inh: -16; hK5 inh: -7; FXIa inh: 5

How did O=C(NCc1ccco1)c1ccc2c(c1)CCO2 do in these assays?
Thrombin inh: 32; FXIIa inh: 52*; Furin inhibitor: 0; Calpain2 inh: 9; hK5 inh: 53*; FXIa inh: 10

What do the screens show for `CN(C1CCS(=O)(=O)C1)S(=O)C12CC3CC(CC(C3)C1)C2` (centres undefined)?
Thrombin inh: 0; FXIIa inh: 14; Furin inhibitor: 2; Calpain2 inh: 6; hK5 inh: 4; FXIa inh: 3

How did O=C(COC(=O)CCOc1ccccc1)Nc1ccc(Cl)cn1 do in these assays?
Thrombin inh: 48*; FXIIa inh: 0; Furin inhibitor: -17; Calpain2 inh: -32; hK5 inh: -28; FXIa inh: -11

Results for CC(SC1=NCCS1)C(=O)Nc1nnc(-c2ccc(Cl)cc2)s1 (centres undefined) ?
Thrombin inh: -1; FXIIa inh: -2; Furin inhibitor: -18; Calpain2 inh: 27; hK5 inh: -4; FXIa inh: -6

How did Cc1ccc(CN(C)CC(=O)Nc2ccc3c(c2)CCC3)cc1 do in these assays?
Thrombin inh: 2; FXIIa inh: 31; Furin inhibitor: -8; Calpain2 inh: 34; hK5 inh: 47*; FXIa inh: 30
